Cl transport mod: KCC2 cotransporter modulators, thallium flux, primary screen, cell-based, HEK293 KCC2, FluoZin-2 fluorescence, MLSMR | Solute carrier family 12 member 5 (Homo sapiens), Q9H2X9 | KCC2 cells, thallium flux FluoZin-2 fluorescence | B-score of Tl+ flux slope (higher = more flux/activation; lower = inhibition) at 10 µM | 190,000 compounds, 2.2% hits;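 active means thallium flux slope and its plate-corrected score both differing from the plate sample mean at a set confidence after two filtering rounds, in either direction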;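 further: slope of fluorescence scaled to starting intensity during 10 to 20 s after thallium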
Target sequence (Q9H2X9 whole entry, looked up): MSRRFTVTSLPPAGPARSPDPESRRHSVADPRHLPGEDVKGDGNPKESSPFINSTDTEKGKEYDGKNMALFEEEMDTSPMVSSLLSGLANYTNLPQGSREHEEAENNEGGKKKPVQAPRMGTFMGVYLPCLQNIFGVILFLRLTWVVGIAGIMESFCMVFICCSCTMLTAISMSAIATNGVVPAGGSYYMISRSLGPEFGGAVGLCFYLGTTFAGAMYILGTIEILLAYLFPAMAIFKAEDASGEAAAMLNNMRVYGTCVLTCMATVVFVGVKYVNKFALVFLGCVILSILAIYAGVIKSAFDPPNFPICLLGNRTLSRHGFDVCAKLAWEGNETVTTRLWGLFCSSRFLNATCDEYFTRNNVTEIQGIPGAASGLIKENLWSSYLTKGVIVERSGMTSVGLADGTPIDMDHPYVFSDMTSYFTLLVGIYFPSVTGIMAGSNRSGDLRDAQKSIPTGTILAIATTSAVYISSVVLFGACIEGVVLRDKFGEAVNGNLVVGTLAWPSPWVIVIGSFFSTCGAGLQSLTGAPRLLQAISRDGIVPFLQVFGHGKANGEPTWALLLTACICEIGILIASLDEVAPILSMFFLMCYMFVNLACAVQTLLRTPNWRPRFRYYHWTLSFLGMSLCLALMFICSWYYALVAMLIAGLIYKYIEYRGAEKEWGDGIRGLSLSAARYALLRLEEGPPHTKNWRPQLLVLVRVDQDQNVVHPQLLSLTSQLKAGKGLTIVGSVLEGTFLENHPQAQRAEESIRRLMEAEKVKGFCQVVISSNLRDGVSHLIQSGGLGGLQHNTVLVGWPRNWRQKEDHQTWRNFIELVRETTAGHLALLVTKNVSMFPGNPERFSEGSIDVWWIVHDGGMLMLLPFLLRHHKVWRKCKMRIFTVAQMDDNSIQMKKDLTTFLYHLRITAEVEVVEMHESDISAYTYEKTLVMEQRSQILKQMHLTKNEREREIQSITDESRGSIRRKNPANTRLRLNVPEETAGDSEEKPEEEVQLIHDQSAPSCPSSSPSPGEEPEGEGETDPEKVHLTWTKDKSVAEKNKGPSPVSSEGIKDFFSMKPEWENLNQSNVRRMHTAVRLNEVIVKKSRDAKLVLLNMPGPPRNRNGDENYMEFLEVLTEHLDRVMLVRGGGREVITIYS
KCNQ1 pot: potentiators or activators of KCNQ1 channel, primary screen, cell-based, thallium flux, high-throughput; Potassium voltage-gated channel subfamily KQT member 1 (Homo sapiens), P51787; CHO-K1 KCNQ1, thallium flux FluxOR fluorescence; hits give high values; 310,000 compounds, 0.35% hits; B-score at 10 µM;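 active means fluorescence ratio B-score, a plate-corrected score, at least three library SD, with initial intensity B-score within 5 SD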
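Medium – assay buffer, equal DMSO in all wells · Material – CHO-K1 cell line with stable KCNQ1 potassium channel expression · Signal – kinetic FluxOR thallium fluorescence, 10-s 1-Hz baseline, 110-s post-stimulus read · Compound – single concentration per compound, DMSO matched to controls · Schedule – 37 °C overnight plating, 90-min dark dye load, 20-min compound pretreatment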
KCNK9 block: KCNK9 potassium channel inhibitors, primary screen, HEK293 cells, thallium flux; Potassium channel subfamily K member 9 (Homo sapiens), Q9NPC2; FluxOR thallium flux fluorescence; hits give low values; B-score at 10 µM; 310,000 compounds, 1.2% hits;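 active means ratio B-score over 3 SD below the library mean, with starting fluorescence within 5 SD of its mean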;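 further: negative B-score means less thallium flux so channel inhibition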
KCNQ1 block: inhibitors of human KCNQ1 channel, primary screen, cell-based, thallium flux, high-throughput | AID 2642, 2010 | 310,000 compounds, 1.3% hits | B-score at 10 µM | CHO-K1 KCNQ1, FluxOR thallium flux fluorescence; hits give high values;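 active means compounds whose thallium flux B-score, printed positive for inhibition, exceeds three library SD while starting fluorescence stays within three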;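 further: channel opened by potassium depolarization with thallium stimulus after 20 min compound exposure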
KCNK3 inh: human KCNK3 channel inhibitors, primary screen, CHO cells, FluxOR thallium flux, B-score. Potassium channel subfamily K member 3 (Homo sapiens), O14649. 340,000 compounds, 0.84% hits. AID 602410, 2012. B-score at 10 µM. FluxOR fluorescence; hits give low values;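 active means B-score under library mean minus 4 SD, starting fluorescence ratio at most library mean plus 5 SD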;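 further: more negative B-score means stronger inhibition of thallium flux through KCNK3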
hERG protect: hERG rescue from dofetilide block, primary screen, cell-based, CHO-hERG, FluxOR thallium flux, dofetilide IC70 | activation (rescue from dofetilide block), less the hit threshold, % at 10 µM | AID 1511, 2009 | dofetilide IC70 present | Voltage-gated inwardly rectifying potassium channel KCNH2 (Homo sapiens), Q12809 | 310,000 compounds, 0.51% hits;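 active means activation above the mean of controls blocked by dofetilide plus 5 SD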;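 further: thallium influx through hERG after potassium depolarization seen as dye fluorescence rise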
Numbers stand for hits; - = inactive; . = no result given. In the library only some 4.1% were active in any assay of this set; here they are far more common.

SMILES | Cl transport mod | KCNQ1 pot | KCNK9 block | KCNQ1 block | KCNK3 inh | hERG protect
N#CC1(Cc2ccccc2Cl)c2ccccc2C=CN1C(=O)c1ccccc1 (centres undefined) | - | - | - | 8 | - | -
CCOc1cc(C)c(-c2onc(C(F)(F)F)c2-c2csc(C)n2)c(O)c1 | - | - | - | 8 | - | -
O=[N+]([O-])c1ccc(NC(=S)NCCc2ccccc2)cc1 | - | - | - | 6 | - | -
CCN(CC)CCN(Cc1cc2cc3c(cc2[nH]c1=O)OCO3)C(=S)NC | . | - | - | - | - | -
Cn1cc(/C=C2\SC(=S)N(NC(=O)c3ccccc3)C2=O)c2ccccc21 | - | - | - | - | - | 9.5
Fc1ccc(CN2CCCN(Cc3nc(-c4ccc5c(c4)OCO5)no3)CC2)cc1 | - | - | - | - | - | -
Cc1ccc(S(=O)(=O)NCC(=O)OCC(=O)N(C)C2CCCCC2)cc1 | . | . | . | . | - | .
CCN1C(=O)/C(=C\c2cn(-c3ccccc3)nc2-c2cccnc2)SC1=S | - | - | - | - | - | -
O=C(NC(=S)Nc1ccc(C(F)(F)F)cc1)c1csnn1 | 67 | 141 | - | - | - | 56
COc1ccc(C(=O)NNC(=O)Cc2ccc(Cl)cc2)cc1 | - | - | - | - | - | -
COc1cccc(/C=C(/C(=O)OCC(=O)NC2CCCCCCC2)c2ccccc2)c1 | - | - | -9.87 | 10 | - | -
COc1ccc(-c2c(C)nn(-c3ccccc3)c2N)cc1OC | . | - | - | - | - | 4.7
O=[N+]([O-])c1cc(C=Nc2cccc3c(O)cccc23)ccc1Cl | . | - | - | 7 | . | -
COc1cc(/C=C(\C#N)c2nc3ccccc3s2)cc([N+](=O)[O-])c1O | - | - | - | 6 | - | -
CC(=O)c1ccc(Nc2nc(=O)c3cccnc3s2)cc1 | . | - | - | - | - | -
CC(C)CC(=O)Nc1ccc(C(=O)COC(=O)C2=COCCO2)cc1 | . | - | - | - | - | -
CCOCCCNC(=O)C(NC(=O)Cc1cccs1)c1ccc(C)cc1 (centres undefined) | - | - | - | - | - | 12.0
CCOc1cc(C)cc2oc(=O)cc(-c3ccccc3)c12 | - | - | -7 | - | - | -
O=C(CNC(=O)/C=C/c1ccccc1)N=Nc1c(O)n(Cc2ccccc2)c2ccccc12 | - | - | - | - | . | -
COc1ccc(CCNCC(O)COc2cccc(C(C)=O)c2)cc1OC (centres undefined) | . | - | - | - | - | -
O=C(c1cc(-c2ccccc2)on1)N1CCCC1 | - | - | - | - | - | 5.0
COc1cccc(N(CC(=O)NC2CCCCC2)C(=O)CCC(=O)Nc2nccs2)c1 | . | - | - | - | - | -
Cc1ccc(CSCc2nc3ccccc3[nH]2)cc1 | - | - | - | - | - | -
COc1ccc(C(=O)Nc2ccc(N3CCN(Cc4ccccc4)CC3)cc2)cc1 | - | - | - | - | - | -
O=c1cc(CN2CCN(C/C=C/c3ccccc3)CC2)c2cc(O)c(-c3ccccc3)cc2o1 | - | - | - | - | - | -
SMILES | Cl transport mod | KCNQ1 pot | KCNK9 block | KCNQ1 block | KCNK3 inh | hERG protect
COC(=O)c1ccc(C23CC4(C2)[C@H](CN(C)[C@@H]4c2ccccc2)C3c2ccccc2)cc1 (some centres undefined) | - | - | -6.61 | - | - | -
CC1(c2ccc(Cl)cc2Cl)NC(=O)N(CC(=O)NC2CCCCC2)C1=O (centres undefined) | . | . | . | . | - | .
CCOc1ccccc1NC(=O)C(=O)CC(=O)c1cccc(OC)c1 | . | 16 | - | - | - | 12.0
CCCn1c(C)cc(C(=O)COC(=O)c2cc(S(=O)(=O)NCC(C)C)c(Cl)cc2Cl)c1C | - | - | -7 | - | - | -
COc1ccccc1NS(=O)(=O)c1cc(C(=O)N2CCCC2)ccc1F | . | . | . | . | - | .
CCN(CC)CCCNc1ccc(-c2nnc(-c3ccc(OCC(C)C)cc3)o2)cn1 | . | - | - | 9 | - | -
O=C(NCc1ccccc1)c1nnc(CS(=O)(=O)c2ccccc2)o1 | . | - | - | - | - | -
O=C(Nc1nnc(-c2ccc3c(c2)CCCC3)o1)c1ccccc1Cl | 50 | 12 | - | - | - | -
COC(=O)NC(=S)Nc1ccc(Oc2ccc(Cl)cc2Cl)c(Cl)c1 | 10.8 | 16 | - | - | - | -
